This is a sample that favours compounds with a hit; in the whole collection about 3.5% have one here.
MEKK2mut PB1 HTS – MEK5 binding signal on mutant MEKK2 PB1, primary screen, biochemical, multiplex bead flow cytometry, Alexa488-MEK5; hit rate 0.35% among 290,000; percent response, % at 10 µM; Alexa488-MEK5 binding to MEKK2 mutant; in the data active = percent response above about 24%, passing the limit was not always enough
WT yeast gro inh – growth inhibition of WT strain, primary screen, mitochondrial fusion inhibitor project, WT and mutant strains, chemical genetic; inhibition, % at 10 µM; hit rate 2.1% among 190,000; mitochondrial fusion phenotypic screen; in the data active = inhibition above about 58%; tested in S. cerevisiae
MEKK3 PB1 HTS – modulators of MEKK3-MEK5 PB1 binding, primary screen, biochemical, wildtype MEKK3, multiplex bead flow cytometry, Alexa488-MEK5; bead-based flow cytometry, Alexa488-MEK5 binding to MEKK3; actives lie on both sides; 0 = blocked by unlabeled MEK5, 100 = vehicle; binding response (% of control), % at 10 µM; hit rate 1.4% among 290,000;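 active = binding response more than 3 SD above or below the average of its plate-row segment, actives on both sides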;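 note: Alexa488 bead fluorescence after subtracting the streptavidin-only scavenger bead signal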
MEKK2wt PB1 HTS – modulators of MEK5 binding to wildtype MEKK2, primary screen, biochemical, multiplex bead flow cytometry, Alexa488-MEK5. Mitogen-activated protein kinase kinase kinase 2 (Homo sapiens), Q9Y2U5. Alexa488-MEK5 binding to MEKK2 WT; actives lie on both sides. binding response (% of control), % at 10 µM. hit rate 1.1% among 290,000; in the data active = binding response below about 67% or above about 130%
ABCG2 block – ABCG2 efflux pump inhibitors, primary screen, multiplex with ABCB1, IgMXP3 cells, flow cytometry; JC-1 efflux; inhibition, % at 6.6 µM; hit rate 0.1% among 190,000; AID 1325, 2008;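 active = inhibition above 80%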
Target sequence (Q9UNQ0 whole entry, looked up): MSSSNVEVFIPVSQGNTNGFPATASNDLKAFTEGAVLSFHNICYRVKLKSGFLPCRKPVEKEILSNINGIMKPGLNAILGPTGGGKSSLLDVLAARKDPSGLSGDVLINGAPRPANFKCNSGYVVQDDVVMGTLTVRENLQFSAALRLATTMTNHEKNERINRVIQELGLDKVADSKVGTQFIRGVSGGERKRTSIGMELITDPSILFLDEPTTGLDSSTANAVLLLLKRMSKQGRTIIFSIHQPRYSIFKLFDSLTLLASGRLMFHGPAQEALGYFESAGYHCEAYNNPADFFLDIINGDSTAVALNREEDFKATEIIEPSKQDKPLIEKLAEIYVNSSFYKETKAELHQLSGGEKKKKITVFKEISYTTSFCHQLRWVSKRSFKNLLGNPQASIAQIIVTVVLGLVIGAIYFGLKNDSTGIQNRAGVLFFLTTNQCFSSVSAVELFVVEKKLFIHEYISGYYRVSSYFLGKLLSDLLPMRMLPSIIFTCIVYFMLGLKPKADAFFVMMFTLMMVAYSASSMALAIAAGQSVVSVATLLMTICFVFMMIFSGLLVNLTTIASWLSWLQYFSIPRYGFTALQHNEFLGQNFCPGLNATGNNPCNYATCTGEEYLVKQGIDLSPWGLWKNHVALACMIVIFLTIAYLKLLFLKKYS
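Read-out basis: Efflux inhibition in percent versus controls | Test system: ABCG2 IgMXP3 and barcoded ABCB1 CCRF-Adr cell mix | Quantity: 3 million cells/mL in well | Schedule: 10 min at 25 °C | Control set: Nicardipine as high control, DMSO as low control | Reagent: JC-1 as fluorescent efflux pump substrate | Signal: Flow cytometry of retained JC-1 fluorescence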
ABCB1 block – ABCB1 efflux pump inhibitors, primary screen, cell-based, multiplex, flow cytometry, ABCG2 counter-screen; CCRF-Adr cells, JC-1 efflux; inhibition, % at 6.6 µM; hit rate 0.067% among 190,000; AID 1326, 2008; in the data active = inhibition above about 40%;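 note: higher value means more JC-1 retained so stronger ABCB1 efflux block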
ABCB1 confirm – ABCB1 efflux pump inhibitors, confirmation, cell-based, single point, ABCG2 counter-screen. shares compounds with ABCG2 block. CCRF-Adr cells, JC-1 efflux, flow cytometry. inhibition, % at 6.6 µM. hit rate 7% among 270;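 active = inhibition of pump activity above 50%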
ABCG2 single pt – ABCG2 efflux pump inhibitors, confirmation, single point, IgMXP3 cells, ABCB1 counter-screen paired; shares compounds with ABCG2 block; JC-1 efflux, flow cytometry; inhibition, % at 6.6 µM; hit rate 6% among 270; AID 1453, 2008;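 active = inhibition above 50%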
IgMXP3 fluor – compound autofluorescence in ABCG2-expressing IgMXP3 cells, confirmation, artefact control for ABC transporter inhibitor project, cell-based, 488/530 nm, flow cytometry. shares compounds with ABCG2 block. compound autofluorescence 488/530 nm; hits give high values. fluorescence at 6.6 µM. hit rate 30% among 270. AID 1480, 2009;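 active = fluorescence in ABCG2-expressing cells above the plate's control-well mean plus 3 SD, cut at about 15 in these data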
CCRF autofluor – compound autofluorescence in ABCB1-expressing CCRF-Adr cells, confirmation, artefact control for ABC transporter inhibitor project, cell-based, 488/530 nm, flow cytometry | fluorescence at 6.6 µM | shares compounds with ABCG2 block | compound autofluorescence 488/530 nm; hits give high values | hit rate 30% among 270;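 active = fluorescence beyond the plate control mean plus 3 SD, with a fluorescence-to-maximum score over 2, cut at about 25 in these data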
MEKK2wt confirm – modulators of MEK5 binding to wildtype MEKK2, confirmation, biochemical, single concentration, multiplex bead flow cytometry; binding response (% of control), % at 10 µM; Alexa488-MEK5 binding to MEKK2 WT; actives lie on both sides; shares compounds with MEKK3 PB1 HTS; AID 1892, 2009; hit rate 2.4% among 5,900; in the data active = binding response below about 16% or above about 210%; inactive = in between
MEKK2mut confirm – mutant MEKK2 PB1-MEK5 binding signal retest – biochemical, single concentration, multiplex bead flow cytometry, confirmation. AID 1893, 2009. shares compounds with MEKK3 PB1 HTS. hit rate 2% among 5,900. percent response, % at 10 µM. Alexa488-MEK5 binding to MEKK2 mutant; in the data active = percent response mostly above about 71%, no sharp cut-off; inactive = mostly below about 38%;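 note: higher means compound restores mutant binding toward wildtype level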
MEKK3-MEK5 inh – MEKK3 wild-type PB1 binding to MEK5, inhibitors, confirmation, biochemical, bead multiplex flow cytometry, single concentration, wildtype. shares compounds with MEKK3 PB1 HTS. Alexa488-MEK5 binding to MEKK3; hits give low values. binding response (% of control), % at 10 µM. hit rate 1.8% among 5,900. AID 1894, 2009;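 active = binding response below 72% of control, or above a set upper limit, though filed actives all read lower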;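 note: lower values mean stronger disruption of MEK5 binding to MEKK3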
Each line names hits and unclear results; the compound was inactive in the other large screens (follow-up assays come after a bar, where shown); [ ] = remark or other dose.

c1sc2[n+](c1C13CC4CC(CC(C4)C1)C3)CCS2	none
COc1ccc(S(=O)(=O)N(Cc2ccc(OC)c(OC)c2)Cc2ccco2)cc1	none
CN(C)c1ccc(/C=C/C(=O)c2cccc(Br)c2)cc1	MEKK2wt PB1 HTS 63[inhibitor] | ABCB1 confirm inactive | ABCG2 single pt inactive | IgMXP3 fluor 19 | CCRF autofluor 103 | MEKK2wt confirm inactive | MEKK2mut confirm inactive | MEKK3-MEK5 inh inactive
Cc1[nH]n(-c2ccc([N+](=O)[O-])cc2)c(=O)c1C=NCCc1ccc(S(N)(=O)=O)cc1	none
CCN1/C(=C/c2ccc3cc(C)ccc3[n+]2CC)Sc2cc(C)ccc21	MEKK3 PB1 HTS 51[inhibitor], MEKK2wt PB1 HTS 11[inhibitor], ABCG2 block active | ABCB1 confirm 114 | ABCG2 single pt inactive | IgMXP3 fluor 118 | CCRF autofluor 187 | MEKK2wt confirm inactive | MEKK2mut confirm inactive | MEKK3-MEK5 inh inactive
Cc1nn2c(NCCCN(C)C)c3c(nc2c1-c1ccccc1)CCCC3	none (no result: WT yeast gro inh, ABCG2 block, ABCB1 block)
CCCNC(=O)Cn1c(=O)/c(=C\c2ccc(-c3ccc([N+](=O)[O-])cc3)o2)s/c1=C\C(=O)C(C)(C)C	MEKK2mut PB1 HTS 132, ABCG2 block 159, ABCB1 block 129 (no result: MEKK2wt PB1 HTS) | ABCB1 confirm inactive | ABCG2 single pt inactive | IgMXP3 fluor 524 | CCRF autofluor 441 | MEKK2wt confirm inactive | MEKK2mut confirm inactive | MEKK3-MEK5 inh inactive
COC(=O)CSc1nnc2cc(C)c3ccccc3n12	MEKK3 PB1 HTS 46.0[inhibitor], MEKK2wt PB1 HTS 41.0[inhibitor] (no result: WT yeast gro inh, ABCG2 block, ABCB1 block) | MEKK2wt confirm inactive | MEKK2mut confirm inactive | MEKK3-MEK5 inh inactive
Cn1c(=O)c(NCCc2ccccc2)c2c3c(cccc31)C(=O)c1ccccc1-2	MEKK2wt PB1 HTS 62[inhibitor], ABCG2 block 151, ABCB1 block 70 | ABCB1 confirm inactive | ABCG2 single pt inactive | IgMXP3 fluor 55 | CCRF autofluor 143 | MEKK2wt confirm inactive | MEKK2mut confirm inactive | MEKK3-MEK5 inh inactive
Cc1c(C(=O)Nc2ccc(F)cc2)c2ccccn2c1CCc1ccncc1	none | ABCB1 confirm inactive | ABCG2 single pt inactive | IgMXP3 fluor inactive | CCRF autofluor inactive
COc1ccc2cc3cc(C(=O)Nc4ccccc4N4CCN(C)CC4)oc3nc2c1	MEKK2wt PB1 HTS 173, ABCB1 block 47 | ABCB1 confirm inactive | ABCG2 single pt inactive | IgMXP3 fluor inactive | CCRF autofluor inactive | MEKK2wt confirm inactive | MEKK2mut confirm inactive | MEKK3-MEK5 inh inactive
OC(CN1c2ccccc2Sc2ccccc21)Cn1nnc2ccccc21 (configuration not stated)	none
COCCNC(=S)N/N=C(\C)CCc1ccc2c(c1)OCO2	none
COCCNC(=O)Cn1cc(/C=C(\C#N)C(=O)NC2CCCC2)c2ccccc21	none (no result: WT yeast gro inh, ABCG2 block, ABCB1 block)
CCCCN(CC)c1nc(N)c2c(N)nc(OCC)cc2c1C#N	none | ABCB1 confirm inactive | ABCG2 single pt inactive | IgMXP3 fluor inactive | CCRF autofluor inactive
CC[n+]1c(/C=C/c2c[nH]c3ccccc23)ccc2cc(C)ccc21	MEKK2mut PB1 HTS 119, WT yeast gro inh 76, ABCG2 block 84 (no result: MEKK2wt PB1 HTS) | ABCB1 confirm inactive | ABCG2 single pt inactive | IgMXP3 fluor 194 | CCRF autofluor 62 | MEKK2wt confirm inactive | MEKK2mut confirm inactive | MEKK3-MEK5 inh inactive
CC(=O)Nc1cccc(-n2nnc(SCC(=O)c3ccccc3)n2)c1	MEKK3 PB1 HTS 129 (no result: WT yeast gro inh, ABCG2 block, ABCB1 block) | MEKK2wt confirm inactive | MEKK2mut confirm inactive | MEKK3-MEK5 inh inactive
N#C/C(=C/c1ccc(N2CCCCC2)o1)C(=O)Nc1ccc2ccccc2c1	MEKK2mut PB1 HTS 206, MEKK3 PB1 HTS 148, MEKK2wt PB1 HTS 210, ABCG2 block active, ABCB1 block 134 | ABCB1 confirm inactive | ABCG2 single pt inactive | IgMXP3 fluor 397 | CCRF autofluor 624 | MEKK2wt confirm inactive | MEKK2mut confirm inactive | MEKK3-MEK5 inh inactive
C#CCOCCOCCOCCNc1nc(N2CCOCC2)nc(N2CCN(C(=O)[C@H](Cc3ccc(O)cc3)n3cc([C@@H](N)C(C)CC)nn3)CC2)n1 (some centres not stated)	none
CCCCNc1c2c3c(cccc3n(C)c1=O)C(=O)c1ccccc1-2	WT yeast gro inh 64, MEKK2wt PB1 HTS 41[inhibitor], ABCG2 block 142, ABCB1 block 66 | ABCB1 confirm inactive | ABCG2 single pt inactive | IgMXP3 fluor 71 | CCRF autofluor 132 | MEKK2wt confirm inactive | MEKK2mut confirm inactive | MEKK3-MEK5 inh inactive
Fc1cccc(C2NN=C(c3ccccc3)S2)c1 (configuration not stated)	none
Cc1cccc(Cn2cnc3c(nnn3Cc3ccc(Cl)cc3)c2=O)c1	none
Cc1cc(C(=O)OC(C(=O)Nc2cccc(C(F)(F)F)c2)c2ccccc2)c(C)o1 (configuration not stated)	MEKK3 PB1 HTS 145.0 | MEKK2wt confirm inactive | MEKK2mut confirm inactive | MEKK3-MEK5 inh inactive

Assay outcomes from PubChem.
